# The list is not random: actives were taken first. Their share in the collection is about 9%.
# M1 antagonist = M1 muscarinic receptor (rat) antagonism. CHO-M1 cells, Fluo-4 calcium, ACh EC80 antagonist mode; active compounds read low. B-score at 10 µM. 64,000 compounds, 3.4% hits;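 active = calcium fluorescence response, raw or row-and-column corrected B-score, differing from the plate sample mean either way at a set confidence level, mostly lower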
# Target sequence (P08482 whole entry, looked up): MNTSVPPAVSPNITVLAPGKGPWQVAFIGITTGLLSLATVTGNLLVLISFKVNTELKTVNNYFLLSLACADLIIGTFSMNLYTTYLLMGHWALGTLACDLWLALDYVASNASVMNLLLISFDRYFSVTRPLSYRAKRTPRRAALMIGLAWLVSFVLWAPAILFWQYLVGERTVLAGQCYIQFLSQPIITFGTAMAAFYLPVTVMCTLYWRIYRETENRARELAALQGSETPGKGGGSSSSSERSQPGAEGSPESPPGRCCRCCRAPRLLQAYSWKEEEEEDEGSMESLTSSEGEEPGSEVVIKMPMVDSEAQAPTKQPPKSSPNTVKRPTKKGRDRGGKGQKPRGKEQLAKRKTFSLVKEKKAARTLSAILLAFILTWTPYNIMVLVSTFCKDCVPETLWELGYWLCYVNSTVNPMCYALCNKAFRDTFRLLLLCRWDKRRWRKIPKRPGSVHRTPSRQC
# D1 mod = D1 dopamine receptor (human) allosteric modulation. 58,000 compounds, 5.9% hits. B-score at 10 µM. HEK293 D1, CRE-luciferase, dopamine EC30 potentiation; actives deviate in either direction;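 active = luminescence count or its row- and column-corrected plate score outside the 99.7% band of the plate's sample wells, on either side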
# M1 agonist = agonists of M1 muscarinic receptor | CHO-M1 cells, Fluo-4 calcium fluorescence, agonist mode; active compounds read high | B-score at 10 µM | 64,000 compounds, 3% hits;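 active = fluorescence rise, raw or as B-score row- and column-corrected plate score, outside the 99.7% band of its plate's samples, either direction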
# mHtt clearance = mutant huntingtin protein clearance; HeLa Exon1htt(103Q)mCFP, aggregate imaging; zero = plate's median compound well; 47,000 compounds, 0.42% hits; AID 853; inhibition, % at 1.5 µM;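 active = inhibition of aggregate fluorescence above about 70%, also judged a hit by eye on the cell image, limit read from the data, passing the limit was not always enough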;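 also: cells exposed to compound for three days before fixation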
# AP complement = alternative pathway complement inhibition, orthogonal assay | 62,000 compounds, 0.08% hits | Human serum alternative complement pathway, LPS-coated ELISA, C3 deposition; tested in compound mixtures | inhibition, % at 5 µM;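 active = inhibition above 30% in each of the two pooled mixtures holding the compound, so the lower value exceeds 30%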
#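 Assay system: Human serum alternative complement pathway, C3 deposition on LPS-coated wells | Incubation: 1 h serum-compound exposure at 37 °C | Doses: 5 µM per compound in ten-compound mixtures | Read-out: Percent inhibition | Technique: ELISA with HRP anti-human C3 antibody, TMB substrate, absorbance 450 nm | Replication: Two pool placements per compound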
# M1 antag conf = M1 muscarinic receptor (rat) antagonism, confirmed; 1,700 compounds, 43% hits; calcium response (max-min fluorescence) at 10 µM; shares compounds with M1 antagonist; CHO-M1 cells, Fluo-4 calcium, ACh EC80 antagonism; active compounds read low; AID 677;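 active = calcium response below the same-plate mean of wells given acetylcholine alone at its 80%-effect dose, minus 3 SD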
# mGluR4 antag = acts on human mGluR4 in M1 antagonist selectivity test; 1,700 compounds, 0.9% hits; CHO-mGluR4 calcium flux, Fluo-4 fluorescence, glutamate EC80; active compounds read low; AID 678; shares compounds with M1 antagonist; fluorescence response (max-min) at 10 µM;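 active = fluorescence response below the plate's average for near-maximal glutamate wells, less 3 SD of those wells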;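 also: raw unnormalized fluorescence span taken in the window right after glutamate addition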
# Numbers stand for hits; - = inactive; . = not tested or not shown.
SMILES,M1 antagonist,D1 mod,M1 agonist,mHtt clearance,AP complement,M1 antag conf,mGluR4 antag
COc1ccc(C(=O)c2no[n+]([O-])c2C(=O)c2ccc(OC)cc2)cc1,-,-,-,-,-,.,.
CCOc1ccc(-n2ccnc2SCC(=O)NCc2ccc3c(c2)OCO3)cc1,-,-,-,-,-,.,.
CCN(CC)CCN1C(=O)C(=O)/C(=C(/O)c2cccc(OC)c2)C1c1ccccn1 (centres undefined),-,-,-,.,-,.,.
O=C(c1ccccc1F)N1CCN(c2cccc(C(F)(F)F)c2)CC1,-2.9,-,-,.,-,-,-
O=C(NCCCNCCCNC(=O)c1ccccn1)c1ccccn1,-,-,-,.,-,.,.
OCCN=C(c1ccccc1)C12CN3CN(CN(C3)C1)C2,-2.4,.,-,.,.,-,-
CCn1c(=O)cc(SCC(=O)N2CCCCC2)c2ccccc21,-,.,-,-,-,.,.
O=c1c2cnn(-c3ccccc3Cl)c2ncn1Cc1cccnc1,-,-,-,-,-,.,.
CCOc1ccccc1N1Cc2cc(C)c(C)cc2C1,-1.5,-,-,-,-,-,-
CCOc1ccc(C2C=C(c3ccccc3)Nc3nnnn32)cc1 (centres undefined),-,-,-,-,-,.,.
CC(C)Cn1c(N)c(C(=O)COC(=O)c2ccc3ccccc3n2)c(=O)n(C)c1=O,-,-,-,-,-,.,.
O=c1c2ccccc2nnn1CSc1nnc(C2COc3ccccc3O2)n1-c1ccccc1 (centres undefined),-2.4,-,-,.,-,-,159
CCOc1cc(C)nc(N2CCN(C3CCCCC3)CC2)n1,-3.3,-,-,.,-,444,-
COc1cccc(C(=O)Cn2c(=N)n(C)c3ccccc32)c1,-5,-,-,.,-,443,-
CCC(Sc1nc(C)cc(=O)[nH]1)C(=O)Nc1nnc(C)s1 (centres undefined),-2.5,-,-,-,-,-,-
O=C(c1ccco1)N1CCN(C(=O)C2CCCO2)CC1 (centres undefined),-,-,-,-,-,.,.
COC(=O)c1cc(NC(=O)C2COc3ccccc3O2)cc(C(=O)OC)c1 (centres undefined),-13,-,-,-,-,-,-
Cc1cc(C)n(CC2CC(=O)N(c3ccc(Cl)c(Cl)c3)C2=O)n1 (centres undefined),-2.6,-,-,.,-,-,-
Cc1ccc(C2C(C(=O)c3sc(C)nc3C)=C(O)C(=O)N2CCCN(C)C)o1 (centres undefined),-,-,-,.,-,.,.
CC1CCc2cc(F)cc3c(O)c(C(=O)Nc4cnccn4)c(=O)n1c23 (centres undefined),-,-,-,.,-,.,.
Cn1c(=O)c2c(nc(SCCN3CCCCC3)n2Cc2ccc(Cl)cc2)n(C)c1=O,-7.8,-,-,.,.,87,-
Cn1c(SCC(=O)N2CCCCC2)nc2c([nH]c3ccccc32)c1=O,-3.5,-,-,.,-,443,-
Cn1c(=O)cc(SCC(=O)N2CCN(Cc3ccc4c(c3)OCO4)CC2)c2ccccc21,-2.1,-,-,-,-,474,-
Cc1ccc(S(=O)(=O)N2CCN(C(=O)CN3CCOCC3)C2)cc1,-,.,-,.,-,.,.
Cc1cccc(NC(=O)CSc2nnnn2C)n1,.,.,.,-,.,.,.
SMILES,M1 antagonist,D1 mod,M1 agonist,mHtt clearance,AP complement,M1 antag conf,mGluR4 antag
CCn1c(SCC(=O)Nc2ccccc2C(=O)OC)nnc1-c1ccoc1C,-,-,-,-,-,.,.
CCCCc1c(C)nn(-c2nnc3c4ccccc4n(CC)c3n2)c1C,-2.7,-,-,-,-,-,-
O=C(Nc1nccs1)c1cccc(NC(=O)c2ccco2)c1,.,.,.,-,.,.,.
C1COC(NC(C2CC2)C2CC2)=N1,-,-,-,.,-,.,.
CCN(CC)C(=O)CSC1=C(C#N)C(c2cccs2)C=C(C)N1 (centres undefined),-,-,-,.,.,.,.
CN1CCN(CCC(=O)Nc2ccc(OCc3ccccc3)cc2)CC1,-1.7,-,-,-,-,-,-
COc1ccc(CNC(=O)Nc2cccs2)cc1OC,-,-,-,-,-,.,.
CN(C)CCNc1c2c(c(C#N)c3nc4ccccc4n13)CCCC2,-4.7,-,-,-,-,377,-
Cc1ccc(S(=O)(=O)N2CCC(C(=O)N3CCC[C@H]3C(=O)NCc3ccco3)CC2)cc1,-2.2,-,-,.,-,555,-
CN(CCC#N)CC(=O)Nc1ccc(NC(=O)CN(C)CCC#N)cc1,-14,.,-,.,-,-,-
COc1cccc(C(=O)Cn2c(N3CCCCC3)nc3c2c(=O)n(C)c(=O)n3C)c1,-,-,-,.,-,.,.
COc1cccc(CN2CCCN(S(=O)(=O)c3ccc(Br)cc3)CC2)c1,-10,-,-,.,-,301,-
CCCOc1ccc2oc(=O)c3c(c2c1)CCCN3C(=O)CN1CCCC(C(=O)OCC)C1 (centres undefined),-4.9,-,-,.,-,440,-
O=S(=O)(c1ccccc1)N1CCN(C2CCN(Cc3ccccc3)CC2)CC1,-7.5,-,-,-,-,244,-
Cc1ccc(-c2cc(-c3ccccc3)c3c(N)c(S(C)(=O)=O)sc3n2)cc1,.,.,.,-,.,.,.
CCCCn1c(C(C)NC(=O)c2cccs2)nc2ccccc21 (centres undefined),-2.6,-,-,.,-,-,-
COC(=O)c1oc2c(c1C)C1(CCC2)SCCS1,-6.8,-,-,-,-,259,-
CCOc1ccc(CCNC(=O)C2CCN(c3nnc(-n4cccc4)s3)CC2)cc1,.,.,.,-,.,.,.
C=CC(C)Sc1nc2c(c(=O)n(C)c(=O)n2C)n1Cc1ccccc1Cl (centres undefined),-4.5,-,-,.,-,-,-
Cc1ccc(Nc2nc(OC(C(F)(F)F)C(F)(F)F)nc(N3CCOCC3)n2)cc1,-3.7,-,-,-,-,-,-
CCN(CCNC(=O)C1CCN(c2nnc(-n3cccc3)s2)CC1)c1ccccc1,-0.83,-,-,.,-,-,-
COC(=O)c1c(C)oc2cc(Br)c(OCC(=O)C(C)(C)C)cc12,-1.9,-,-,-,-,-,-
CC1Cc2ccccc2N1C(=O)CN1C(=O)CN(C)C(=O)c2ccccc21 (centres undefined),-,-,-,.,-,.,.
COc1ccccc1N1CCN(C(=O)c2sc3nc(-c4ccccc4)cn3c2C)CC1,-3.5,-,-,.,.,-,-
CCCN(CCC)CCCNC(=O)c1ccc2c(c1)N(CC)C(=O)c1ccccc1S2=O (centres undefined),-4.2,-,-,-,-,328,-
COc1ccc(CCNc2oc(Cc3cccc4ccccc34)nc2C#N)cc1OC,-,-,-,.,-,.,.
Cc1cccc(-n2ncc3c(Nc4ccc(F)cc4)ncnc32)c1,-,.,-,.,-,.,.
COc1ccc(C/C(=N\O)c2ccc(OC)cc2)cc1,.,.,.,-,.,.,.
CSc1nnc(-c2ccc(S(=O)(=O)N3CCCC3)cc2)n1C,-,-,-,-,-,.,.
